17 molecules from ChEMBL document CHEMBL2062455, “Daphmacromines A-J, alkaloids from Daphniphyllum macropodum” (J Nat Prod, 2012) can be followed below.

The nature of data set [1]: Toxicity in brine shrimp assessed as mortality at […] after 24 hrs by microscopic analysis. In kind it is organism-based. The settings on record: artemia salina, in vivo; read-out: Activity. An outline of the steps: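 Artemia salina eggs hatched in artificial seawater for 48 h at 28 °C to give nauplii. Compounds dissolved in DMSO, then diluted in artificial seawater to 100, 50 and 10 mg/L and tested in triplicate, with DMSO control wells. 15−25 nauplii per well, covered plate, 28 °C, 24 h. Nonmotile nauplii were scored as dead under the microscope.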

For data set [2], the system named is HL-60. Put plainly: Cytotoxicity against human HL60 cells after 48 hrs by MTT assay. The format is functional, cell-based. The settings on record: HL-60, 48 h. An outline of the steps:
(§1)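 Cells kept in DMEM or RPMI-1640 with 10% FBS at 37 °C, 5% CO2. Initial density 5 × 10^3 to 1 × 10^4 cells/mL. Adherent cells attached 12 h before dosing; suspension cells seeded just before dosing. Compounds at 40 μM, triplicate, 48 h, cisplatin and paclitaxel as positive controls. MTT then 4 h at 37 °C, SDS lysis, OD 595 nm. IC50 by Reed–Muench method.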
A general note: Tetrazolium assays rely on reduction of a dye to a coloured formazan, in cell work by metabolically active cells.

The subject of data set [3] is SMMC-7721. The data set can be described thus: Cytotoxicity against human SMMC7721 cells after 48 hrs by MTT assay. In kind it is functional, cell-based. As to conditions: SMMC-7721, 48 h. The essentials: as §1
Data set [4] relates to A549. Put plainly: Cytotoxicity against human A549 cells after 48 hrs by MTT assay. The format is functional, cell-based. As to conditions: A549, 48 h. The essentials:
as §1

Data set [5] concerns MCF7. The data set can be described thus: Cytotoxicity against human MCF7 cells after 48 hrs by MTT assay. The format is functional, cell-based. The settings on record: MCF7, 48 h. The essentials:
as §1

In data set [6] the test system is SW480. Put plainly: Cytotoxicity against human SW480 cells after 48 hrs by MTT assay. In kind it is functional, cell-based. The settings on record: SW480, 48 h. An outline of the steps: as §1

pIC50: −log10 of the molar value.

As usually defined, the pIC50 is the negative decadic logarithm of the IC50, by convention in mol/L. A higher pIC50 goes with a low IC50. For `COC(=O)[C@@H]1C[C@@]23C(=O)N4C[C@@H](CCC5=C2[C@@H]1CC5)[C@]3(CO)/C=C\C(=O)[C@H](C)C4`, the mortality at 24 h in data set [1] amounted to 38.3%. The pIC50 in data set [2], in data set [3], in data set [4], in data set [5] and in data set [6] was under 4.40 throughout.
With `COC(=O)[C@@H]1C[C@@]23C4=C(CC[C@@H]5CN6C[C@@H](C)[C@@H](C=C[C@@]52C=O)[C@]63O)CC[C@@H]41` [DAPHHIMALENINE B], in data set [1], the mortality at 24 h turned out to be 64.9%. Besides, the pIC50 in data set [2], in data set [3], in data set [4], in data set [5] and in data set [6] was under 4.40 throughout.
On to `CCOC(=O)[C@@H]1C[C@@]23CN(C)C[C@@H](CCC4=C2[C@@H]1CC4=O)C31CC[C@](CC)(OC)OC1` (stereo partly specified) [DAPHMACROMINE A], for which the mortality at 24 h in data set [1] was 41%. In addition, the pIC50 in data set [2], in data set [3], in data set [4], in data set [5] and in data set [6] was under 4.40 in each case.
Consider `CCOC(=O)[C@@H]1C[C@@]23CN(C)C[C@@H](CCC4=C2[C@H]1CC4=O)C31CC[C@](CC)(OC)OC1` (stereo partly specified) [DAPHMACROMINE B], for which the mortality at 24 h in data set [1] worked out at 49.9%. Also, the pIC50 in data set [2], in data set [3], in data set [4], in data set [5] and in data set [6] was under 4.40 each time.
`CCO[C@@]1(CC)CCC2(CO1)[C@@H]1CCC3=C4[C@H](CC3=O)[C@H](C(=O)OC)C[C@@]42CN(C)C1` (stereo partly specified) [DAPHMACROMINE C]: the mortality at 24 h in data set [1] turned out to be 50.9%. For the same molecule, the pIC50 in data set [2], in data set [3], in data set [4], in data set [5] and in data set [6] was under 4.40 throughout.
With `CCO[C@@]1(CC)CCC2(CO1)[C@@H]1CCC3=C4[C@@H](CC3=O)[C@H](C(=O)OC)C[C@@]42CN(C)C1` (stereo partly specified) [DAPHMACROMINE D], in data set [1], the mortality at 24 h is 53.8%. The pIC50 in data set [2], in data set [3], in data set [4], in data set [5] and in data set [6] was under 4.40 throughout.
In the case of `CC[C@]1(OC)CCC2(CO1)[C@@H]1CCC3=C4[C@H](CC3=O)[C@H](C(=O)OC)C[C@@]42CN(C)C1` (stereo partly specified) [DAPHMACROMINE E], the mortality at 24 h in data set [1] is 70.9%. Also, the pIC50 in data set [2], in data set [3], in data set [4], in data set [5] and in data set [6] was under 4.40 in each case.
Turning to `CC[C@@]1(OC)CCC2(CO1)[C@@H]1CCC3=C4[C@H](CC3=O)[C@H](C(=O)OC)C[C@@]42CN(C)C1` (stereo partly specified) [DAPHMACROMINE F], the mortality at 24 h in data set [1] turned out to be 45%. Further, the pIC50 in data set [2], in data set [3], in data set [4], in data set [5] and in data set [6] was under 4.40 throughout.
In the case of `CC[C@]1(OC)CCC2(CO1)[C@@H]1CCC3=C4[C@@H](CC3=O)[C@H](C(=O)OC)C[C@@]42CN(C)C1` (stereo partly specified) [DAPHMACROMINE G], the mortality at 24 h in data set [1] came out at 67.7%. The pIC50 in data set [2], in data set [3], in data set [4], in data set [5] and in data set [6] was under 4.40 in each case.
As for `COC(=O)[C@@H]1C[C@@]23CN(C)C[C@@H](CCC4=C2[C@H]1CC4=O)C31CC[C@@](O)(C(C)C)OC1` (stereo partly specified) [DAPHMACROMINE H], the pIC50 in data set [2], in data set [3], in data set [4], in data set [5] and in data set [6] was under 4.40 each time.
Consider `CCC1=CCC2(CO1)[C@@H]1CCC3=C4[C@H](CC3=O)[C@H](C(=O)OC)C[C@@]42CN(C)C1` (stereo partly specified) [DAPHMACROMINE I], for which the mortality at 24 h in data set [1] amounted to 64.6%. The negative logarithm of the IC50 (pIC50) in data set [2], in data set [3], in data set [4], in data set [5] and in data set [6] was under 4.40 in each case.
Consider `COC(=O)[C@@H]1C[C@@]23CN(C)C[C@@H](CCC4=C2[C@@H]1CC4=O)C31CC=C(C(C)C)OC1` (stereo partly specified) [DAPHMACROMINE J], for which the mortality at 24 h in data set [1] was 55.2%. The pIC50 in data set [2], in data set [3], in data set [4], in data set [5] and in data set [6] was under 4.40 throughout.
As to `COC(=O)[C@@H]1C[C@@]23C4=C(CC[C@@H]5CN6C[C@@H](C)[C@@H](C[C@@H](O)[C@@]52CO)[C@]63O)CC[C@@H]41` [DAPHNEZOMINE K], the mortality at 24 h in data set [1] worked out at 0%. Also, the pIC50 in data set [2], in data set [3], in data set [4], in data set [5] and in data set [6] was under 4.40 in each case.
Regarding `COC(=O)[C@@H]1C[C@]23C4=NC[C@@H](C)[C@]45C[C@@H](OC(C)=O)[C@@]2(COC(C)=O)[C@H](CCC2=C3[C@@H]1CC2)[C@H]5O` [DAPHTENIDINE C], the mortality at 24 h in data set [1] worked out at 31.8%. Besides, the pIC50 in data set [2], in data set [3], in data set [4], in data set [5] and in data set [6] was under 4.40 each time.
Regarding `COC(=O)[C@@H]1C[C@@]23C4=C(CC[C@@H]5CN6C[C@@H](C)[C@@H](C[C@@H](OC(C)=O)[C@@]52COC(C)=O)C63)CC[C@@H]41` [DEOXYYUZURIMINE], the mortality at 24 h in data set [1] was 81.8%. Further, the pIC50 in data set [2], in data set [3], in data set [4], in data set [5] and in data set [6] was under 4.40 each time.
Take `COC(=O)[C@@H]1C[C@@]23C4=C(CC[C@@H]5CN6C[C@H](C)[C@@](O)(C=C[C@@]52C=O)[C@]63O)CC[C@@H]41` [YUZURIMINE C]: the mortality at 24 h in data set [1] came to 80.6%. The negative logarithm of the IC50 (pIC50) in data set [2], in data set [3], in data set [4], in data set [5] and in data set [6] was under 4.40 in each case.
On to `COC(=O)[C@@H]1C[C@@]23C4=C(CC[C@@H]5CN6C[C@@H](C)[C@@H](C[C@@H](OC(C)=O)[C@@]52COC(C)=O)[C@]63O)CC[C@@H]41` [YUZURIMINE], for which the mortality at 24 h in data set [1] was 70.8%. Also, the pIC50 in data set [2], in data set [3], in data set [4], in data set [5] and in data set [6] was under 4.40 in each case.
